Measured values gathered from unrelated publications.
Protocols differ between the studies behind these lines.
Organism: Pseudomonas aeruginosa
Read-out: microbial growth

SMILES | test | system | setting | MIC
CCCCCCC#Cc1cncc(-c2nnc(SCc3ccc(Cl)cc3)n2CCCN)c1 | broth dilution | DSM1128 | – | > 64 µg/mL
Cc1ccc2[nH]nc(-c3nnc(Nc4ccc(Cl)cc4)s3)c2c1 | – | ATCC27853 | – | 119 µg/mL
COc1ccc2ccc(O)c(/C=N/[C@H]3CCCC[C@H]3/N=C/c3c(O)cccc3F)c2c1 | broth dilution | – | clinical isolate | > 40 µM
CNC(C)C1CCC(N)C(OC2C(N)CC(N)C(OC3OCC(C)(O)C(NC)C3O)C2O)O1 (stereo not shown) | broth dilution | ATCC27853 | – | 2 µg/mL
Cc1ccc2[nH]nc(-c3nnc(Nc4cc(Cl)cc(Br)c4)s3)c2c1 | – | ATCC27853 | – | 224 µg/mL
CCCCCCC#Cc1cncc(-c2nnc(SCc3cc([N+](=O)[O-])cc([N+](=O)[O-])c3)n2CCOC2OC(CN)C(O)C2O)c1 (stereo not shown) | broth dilution | DSM1128 | – | > 64 µg/mL
[H]/N=C(/N)N[C@H]1[C@H](O)[C@@H](O)[C@H](O[C@@H]2O[C@@H](C)[C@](O)(C=O)[C@H]2O[C@@H]2O[C@@H](CO)[C@H](O)[C@@H](O)[C@@H]2NC)[C@@H](N/C(N)=N\[H])[C@@H]1O | broth dilution | ATCC27 ATCC27853 | – | 20 µg/mL
Cc1ccc2[nH]nc(-c3nnc(Nc4ccc(O)cc4)s3)c2c1 | – | ATCC27853 | – | 63.9 µg/mL
OB1OCc2cc(F)ccc21 | broth dilution | – | – | 128 µg/mL
Cc1ccc2[nH]nc(-c3nnc(Nc4ccc([N+](=O)[O-])cc4)s3)c2c1 | – | ATCC27853 | – | 105 µg/mL
CCCCCCC#Cc1cncc(-c2nnc(SCc3ccc([N+](=O)[O-])cc3)n2CCCN)c1 | broth dilution | DSM1128 | – | > 64 µg/mL
C[C@@H](O)[C@H]1C(=O)N2C(C(=O)O)=C(S[C@@H]3CN[C@H](C(=O)N(C)C)C3)[C@H](C)[C@H]12 | – | ATCC27853 | drug-resistant strain | 0.25 µg/mL
COc1ccc2ccc(O)c(/C=N/[C@H]3CCCC[C@H]3/N=C/c3ccc(OCCN4CCCCC4)cc3O)c2c1 | broth dilution | – | – | > 40 µM
CC1(C)S[C@@H]2[C@H](NC(=O)[C@H](N)c3ccc(O)cc3)C(=O)N2[C@H]1C(=O)O | broth dilution | ATCC27853 | – | > 64 µg/mL
[H]/N=C(\N/C(=N/[H])NCCCCCCNC(=N)NC(=N)Nc1ccc(Cl)cc1)Nc1ccc(Cl)cc1 | – | PAO1 | – | 8 µM
C[C@@H](O)[C@H]1C(=O)N2C(C(=O)O)=C(SCCN=CN)C[C@H]12 | broth dilution | ATCC27853 | – | 4 µg/mL
Cc1ccc2[nH]nc(-c3nnc(Nc4ccc(Cl)c(Cl)c4)s3)c2c1 | – | ATCC27853 | – | 121 µg/mL
COc1ccc2ccc(O)c(/C=N/[C@H]3CCCC[C@H]3/N=C/c3ccc(-c4ccccc4)cc3O)c2c1 | broth dilution | – | clinical isolate | > 40 µM
Cc1ccc2[nH]nc(-c3nnc(Nc4ccc(Br)cc4)s3)c2c1 | – | ATCC27853 | – | 243 µg/mL
CCCCCCCCCCCC[N+](C)(C)Cc1ccccc1 | – | PAO1 | – | 250 µM
Cc1cc(Nc2nnc(-c3n[nH]c4ccc(C)cc34)s2)cc([N+](=O)[O-])c1 | – | ATCC27853 | – | 187 µg/mL
CC[C@H]1OC(=O)[C@H](C)[C@@H](O[C@H]2C[C@@](C)(OC)[C@@H](O)[C@H](C)O2)[C@H](C)[C@@H](O[C@@H]2O[C@H](C)C[C@H](N(C)C)[C@H]2O)[C@](C)(O)C[C@@H](C)CN(C)[C@H](C)[C@@H](O)[C@]1(C)O | broth dilution | ATCC27853 | – | 32 µg/mL
